Assay results pooled from the literature.
Lines come from different studies, so protocols differ.

| SMILES | test | system | setting | solubility |
| --- | --- | --- | --- | --- |
| CN(c1ncco1)c1ncnc2ccc(-c3cccc(N4CCOCC4)c3)cc12 |  | aqueous buffer | pH 7.4, 25 °C | 802 µM |
| CCN(c1ccc(C)cc1)c1ccc(NC(=O)CN(C)c2ccccc2N2CCCC2=O)cn1 |  | PBS | pH 7.4 | 3.4 µM |
| O=C([O-])CN1CCNCCN(CC(=O)[O-])CCNCC1.[Mn+2] |  | water |  | 470000 µg/mL |
| Cc1ccccc1CN1C(=O)C2=C(CCN(Cc3ccccc3)C2)N2CCN=C12 | shake flask | aqueous buffer | pH 4 | 92100 µg/mL |
| O=c1c2c([nH]c3cc(Oc4ccc(OC(F)(F)F)cc4)ccc13)CCCC2 | absorbance | aqueous buffer | 90 min, pH 7.4 | 18.5 µM |
| CC(=O)N[C@@H](CS)C(=O)O |  | aqueous buffer | pH 7.5 | 164000 µg/mL |
| O=C(Nc1ccc(OC(F)(F)F)cc1)N[C@H]1CC[C@H](Oc2ccc(C(=O)O)cc2)CC1 |  | simulated gastric fluid | 30 min, pH 1, 37 °C, acidic | 0.0005 µg/mL |
| OCc1ccc(-c2nn(Cc3ccccn3)c3cccnc23)o1 |  | aqueous buffer | 6 h, pH 7.4 | > 30 µg/mL |
| O=c1c2ccc(OCc3ccc(OC(F)(F)F)cc3)cc2[nH]c2cc(Cl)cc(F)c12 | absorbance | aqueous buffer | 90 min, pH 7.4 | < 3.12 µM |
| Oc1ccc(/C=C/c2cc(O)cc(O)c2)cc1 | HPLC | aqueous buffer | 24 h, pH 6.8 | 79.5 µg/mL |
| c1cc(-c2ccc3ncnc(Nc4ncco4)c3c2)cc(N2CC3(COC3)C2)c1 |  | aqueous buffer | pH 7.4, 25 °C | 3 µM |
| COc1cnc(Nc2cnnc3ccc(-c4ccc(N5CCN(C)CC5)cc4)cc23)nc1 |  | aqueous buffer | pH 7.4, 25 °C | 26 µM |
| O=C(O)c1cc(-c2ccc(-n3ccnn3)cc2)cc(-n2cc(-c3ccc(C(F)(F)F)cc3)nn2)c1 |  | aqueous buffer | pH 7.4 | 7.6 µg/mL |
| Clc1ccc(Nc2ncnc3ccc(-c4cccc(N5CCOCC5)c4)cc23)cc1Cl |  | aqueous buffer | pH 7.4, 25 °C | 4 µM |
| N[C@@H]1COc2ccc(-c3cccc(COc4ccccc4C(Nc4ccc5oc(=O)[nH]c5c4)C(=O)O)c3)cc21 (mixture of isomers) |  | aqueous buffer | pH 6.8 | 200 µM |
| C[C@@H]1COCCN1c1cccc(-c2ccc3ncnc(Nc4ncco4)c3c2)c1 |  | aqueous buffer | pH 7.4, 25 °C | 23 µM |
| CNS(=O)(=O)c1ccc(Nc2ncc(C(F)(F)F)c(N3CCC(C)(O)CC3)n2)c(C)c1 |  | PBS | 2 h, pH 7.4 | 2.7 µM |
| CCOC(=O)C1=C(CN2CCC[C@@H]2C(=O)Nc2ccc(B(O)O)cc2)NC(c2nccs2)=N[C@H]1c1ccc(F)cc1Br | HPLC | aqueous buffer | pH 7.4 | 4.14 µg/mL |
| CC(C)(C)OC(=O)N1CCC(Oc2ccc3c(=O)c4c(F)cc(Cl)cc4[nH]c3c2)C1 (stereo not drawn) | absorbance | aqueous buffer | 90 min, pH 7.4 | < 3.12 µM |
| OCc1ccc(-c2nn(Cc3ccccn3)c3ccccc23)o1 |  | aqueous buffer | 6 h, pH 7.4 | > 45 µg/mL |
| CNS(=O)(=O)c1ccc(Nc2ncc3cc(Cl)c(=O)n(C4CCCC4)c3n2)c(C)c1 |  | PBS | 2 h, pH 7.4 | 0.3 µM |
| CN(CC(=O)Nc1ccc(N(C)c2ccc(Cl)c(F)c2)cc1)c1ccccc1N1CCCC1=O |  | PBS | pH 7.4 | < 2.5 µM |
| c1cc(-c2ccc3ncnc(NC4CCOCC4)c3c2)cc(N2CCOCC2)c1 |  | aqueous buffer | pH 7.4, 25 °C | 202 µM |

| SMILES | test | system | setting | solubility |
| --- | --- | --- | --- | --- |
| NCc1ccc(-c2nn(Cc3ccccn3)c3cccnc23)o1 |  | aqueous buffer | 6 h, pH 7.4 | > 30 µg/mL |
| Cc1ccc(N(C)c2ccc(NC(=O)CN(C)c3cccnc3N3CCCC3=O)cc2)cc1 |  | PBS | pH 7.4 | 16 µM |
| c1cc(-c2ccc3ncnc(Nc4ncco4)c3c2)nc(N2C[C@H]3C[C@@H]2CO3)n1 |  | aqueous buffer | pH 7.4, 25 °C | 48 µM |
| Cc1ccc(Nc2cnnc3ccc(-c4ccc(N5CCCN(C)CC5)cc4)cc23)cn1 |  | aqueous buffer | pH 7.4, 25 °C | 82 µM |
| NCc1ccc(-c2nn(Cc3ccccc3)c3ccccc23)o1 |  | aqueous buffer | 6 h, pH 7.4 | > 45 µg/mL |
| Cc1ccc(N(C)c2ccc(NC(=O)CN(C)c3ccccc3N3CCCC3=O)cc2)cc1 |  | PBS | pH 7.4 | 7.2 µM |
| COc1ccccc1Cn1nc(-c2ccc(CO)o2)c2ccccc21 |  | aqueous buffer | 6 h, pH 7.4 | 1 µg/mL |
| CNS(=O)(=O)c1ccc(Nc2ncc(C(F)(F)F)c([C@H]3CC[C@](C)(O)CC3)n2)c(C)c1 |  | FaSSIF | 2 h | 14 µM |
| Clc1cccc(Nc2ncnc3ccc(-c4cccc(N5CCOCC5)c4)cc23)c1 |  | aqueous buffer | pH 7.4, 25 °C | 12 µM |
| Nc1nc2c(ncn2COCCO)c(=O)[nH]1 | shake flask | water | 24 h | 1770 µg/mL |
| Cn1cc(-c2ccc3c(Cl)cn(CC(=O)Nc4ccccc4Cl)c3c2)cn1 |  | PBS | pH 7.4 | < 2.7 µM |
| CCOc1ccc(Nc2c3c(nc4ccccc24)CCC3)cc1 |  | simulated gastric fluid | 30 min, pH 2, acidic | > 100 µg/mL |
| Cc1ccc(N(C)c2ccc(NC(=O)CN(C)c3cc(F)ccc3N3CCCC3=O)cc2)cc1 |  | PBS | pH 7.4 | 6.3 µM |
| O=c1c2ccc(Oc3ccc(OC(F)(F)F)cc3)cc2[nH]c2ccc(Cl)c(F)c12 | absorbance | aqueous buffer | 90 min, pH 7.4 | < 3.12 µM |
| Clc1ccc(Nc2ncnc3ccc(-c4cccc(N5CCOCC5)c4)cc23)cc1 |  | aqueous buffer | pH 7.4, 25 °C | < 0.4 µM |
| O=C(O)c1cc(-c2ccc(-n3ccnn3)cc2)c2ccc(-c3ccc(C(F)(F)F)cc3)cc2c1 |  | aqueous buffer | pH 4 | 0.19 µg/mL |
| OCc1ccc(-c2nn(Cc3cccnc3)c3cccnc23)o1 |  | aqueous buffer | 6 h, pH 7.4 | > 30 µg/mL |
| CC(=O)O[C@@H]1CC[C@@]2(C)[C@@H](CC[C@]3(C)[C@@H]2C(=O)C=C2[C@@H]4[C@@H](C)[C@H](C)CC[C@]4(C)CC[C@]23C)[C@@]1(C)C(=O)O |  | PBS | pH 7.4 | 6.45 µg/mL |
| CCCN1C(=O)COc2ccc(S(=O)(=O)Nc3cc(OC)ccc3OC)cc21 |  | PBS | 8 h, pH 7.4 | 100 µM |
| O=c1c2ccc(OCc3ccc(C(F)(F)F)cc3)cc2[nH]c2cc(Cl)cc(F)c12 | absorbance | aqueous buffer | 90 min, pH 7.4 | < 3.12 µM |
| CCOC(=O)C1=C(CN2CCOCC2)NC(c2nccs2)=NC1c1ccc(F)cc1Br (stereo not drawn) | HPLC | aqueous buffer | pH 2 | 183 µg/mL |
| CC[C@H]1OC(=O)[C@H](C)[C@@H](O[C@H]2C[C@@](C)(OC)[C@@H](O)[C@H](C)O2)[C@H](C)[C@@H](O[C@@H]2O[C@H](C)C[C@H](N(C)C)[C@H]2O)[C@](C)(O)C[C@@H](C)C(=O)[C@H](C)[C@@H](O)[C@]1(C)O |  | aqueous buffer | 18 h, pH 7.4 | 664 µM |
